Laboratory results published in ChEMBL document CHEMBL3792351, “Synthesis and anti-inflammatory activity evaluation of a novel series of 6-phenoxy-[1,2,4]triazolo[3,4-a]phthalazine-3-carboxamide derivatives” (Bioorg Med Chem Lett, 2016).
Calls of active or inactive are those of the source. The calls are words filed in the database; no cut-off is given here.

What was measured:
HeLa [1] = experiment: Inhibition of TNFalpha-induced NFkappaB (unknown origin) activation expressed in human HeLa cells at 100 uM pre-incubated for 8 hrs followed by stimulation with TNFalpha for 8 hrs by luciferase reporter assay; type: cell-based
Method in brief: (§1)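 HeLa cells transiently transfected 48 h with NF-κB-dependent luciferase reporter, pretreated 8 h with compounds (100 μM screen or indicated concentrations), then TNF-α (10 ng/ml) 8 h; luciferase activity read. Mean ± standard deviation, three independent experiments; compared with TNF-α-stimulated cells.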

HeLa [2] = experiment: Cytotoxicity against human HeLa cells assessed as cell viability at 100 uM after 24 hrs by MTT assay; type: cell-based
Method in brief: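 HeLa cells treated with compounds at indicated concentrations for 24 h; viability by MTT. Mean ± standard deviation of three independent experiments.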

Mus musculus [3] = experiment: Antiinflammatory activity in Kunming mouse assessed as inhibition of xylene-induced ear edema at 50 mg/kg, po administered 6 hrs before xylene challenge measured after 30 mins relative to vehicle treated control; type: functional
Method in brief: (§2)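 Kunming mice (18-22 g), xylene ear edema; compound given orally at 1, 2, 3, 4, 5 or 6 h before xylene application. Inhibition (%) vs vehicle control group at the corresponding time; p<0.05 vs vehicle.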

HeLa [4] = experiment: Inhibition of TNFalpha-induced NFkappaB (unknown origin) activation expressed in human HeLa cells pre-incubated for 8 hrs followed by stimulation with TNFalpha for 8 hrs by luciferase reporter assay; type: cell-based; method in brief: as §1
Mus musculus [5] = experiment: Antiinflammatory activity in Kunming mouse assessed as inhibition of xylene-induced ear edema at 50 mg/kg, po administered 2 hrs before xylene challenge measured after 30 mins relative to vehicle treated control; type: functional; method in brief: as §2
Mus musculus [6] = experiment: Antiinflammatory activity in Kunming mouse assessed as inhibition of xylene-induced ear edema at 50 mg/kg, po administered 1 hr before xylene challenge measured after 30 mins relative to vehicle treated control; type: functional; method in brief: as §2
Mus musculus [7] = experiment: Antiinflammatory activity in Kunming mouse assessed as inhibition of xylene-induced ear edema at 50 mg/kg, ip administered 0.5 hrs before xylene challenge measured after 30 mins relative to vehicle treated control; type: functional
Method in brief: (§3)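 Xylene-induced ear edema, Kunming mice (18-22 g), 8 per group; drug-treated, indomethacin and normal control groups; single i.p. dose. Edema reported in mg (mean ± SEM), inhibition rate (%) vs DMSO vehicle group; p<0.05 vs vehicle.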

Mus musculus [8] = experiment: Antiinflammatory activity in Kunming mouse assessed as inhibition of xylene-induced ear edema at 50 mg/kg, po administered 4 hrs before xylene challenge measured after 30 mins relative to vehicle treated control; type: functional; method in brief: as §2
Mus musculus [9] = experiment: Antiinflammatory activity in Kunming mouse assessed as inhibition of xylene-induced ear edema at 50 mg/kg, po administered 3 hrs before xylene challenge measured after 30 mins relative to vehicle treated control; type: functional; method in brief: as §2
Mus musculus [10] = experiment: Antiinflammatory activity in Kunming mouse assessed as inhibition of xylene-induced ear edema at 50 mg/kg, po administered 5 hrs before xylene challenge measured after 30 mins relative to vehicle treated control; type: functional; method in brief: as §2
Mus musculus [11] = experiment: Antiinflammatory activity in Kunming mouse assessed as inhibition of xylene-induced ear edema at 100 mg/kg, po administered 3 hrs before xylene challenge measured after 30 mins relative to vehicle treated control; type: functional
Mus musculus [12] = experiment: Antiinflammatory activity in Kunming mouse assessed as inhibition of xylene-induced ear edema at 100 mg/kg, po administered 2 hrs before xylene challenge measured after 30 mins relative to vehicle treated control; type: functional
Mus musculus [13] = experiment: Antiinflammatory activity in Kunming mouse assessed as inhibition of xylene-induced ear edema at 100 mg/kg, po administered 4 hrs before xylene challenge measured after 30 mins relative to vehicle treated control; type: functional
Mus musculus [14] = experiment: Antiinflammatory activity in Kunming mouse assessed as inhibition of xylene-induced ear edema at 100 mg/kg, ip administered 0.5 hrs before xylene challenge measured after 30 mins relative to vehicle treated control; type: functional; method in brief: as §3
Mus musculus [15] = experiment: Antiinflammatory activity in Kunming mouse assessed as inhibition of xylene-induced ear edema at 100 mg/kg, po administered 6 hrs before xylene challenge measured after 30 mins relative to vehicle treated control; type: functional
Mus musculus [16] = experiment: Antiinflammatory activity in Kunming mouse assessed as inhibition of xylene-induced ear edema at 100 mg/kg, po administered 1 hr before xylene challenge measured after 30 mins relative to vehicle treated control; type: functional
Mus musculus [17] = experiment: Antiinflammatory activity in Kunming mouse assessed as inhibition of xylene-induced ear edema at 100 mg/kg, po administered 5 hrs before xylene challenge measured after 30 mins relative to vehicle treated control; type: functional

**Q.** `NC(=O)c1nnc2c3ccccc3c(Oc3cccc(Cl)c3)nn12` was tested. Which inhibition (HeLa [1]) did it give?
**A.** Active

**Q.** For `NC(=O)c1nnc2c3ccccc3c(Oc3ccc(Cl)cc3)nn12`, which inhibition (HeLa [1]) is on record?
**A.** Active

**Q.** For `NC(=O)c1nnc2c3ccccc3c(Oc3ccc(Br)cc3)nn12`, which inhibition (HeLa [1]) is on record?
**A.** Active

**Q.** For `NC(=O)c1nnc2c3ccccc3c(Oc3ccccc3F)nn12`, which inhibition (HeLa [1]) is on record?
**A.** Active

**Q.** For `COc1ccc(Oc2nn3c(C(N)=O)nnc3c3ccccc23)cc1`, which inhibition (HeLa [1]) is on record?
**A.** Active

**Q.** With `Cc1cccc(Oc2nn3c(C(N)=O)nnc3c3ccccc23)c1` as the molecule, how does the Activity (HeLa [2]) read?
**A.** Non-toxic

**Q.** What about the inhibition in vivo at 50 mg/kg (Mus musculus [3]) of the same molecule?
**A.** 8.19%

**Q.** And the inhibition (HeLa [4])?
**A.** Dose-dependent effect

**Q.** And the inhibition in vivo at 50 mg/kg (Mus musculus [5])?
**A.** 8.92%

**Q.** And the inhibition in vivo at 50 mg/kg (Mus musculus [6])?
**A.** 5.63%

**Q.** What about the inhibition (HeLa [1]) of the same molecule?
**A.** Active

**Q.** And the inhibition in vivo at 50 mg/kg (Mus musculus [7])?
**A.** 58.2%

**Q.** What about the inhibition in vivo at 50 mg/kg (Mus musculus [8]) of the same molecule?
**A.** 38.9%

**Q.** What about the inhibition in vivo at 50 mg/kg (Mus musculus [9]) of the same molecule?
**A.** 22.7%

**Q.** And the inhibition in vivo at 50 mg/kg (Mus musculus [10])?
**A.** 22.4%

**Q.** `NC(=O)c1nnc2c3ccccc3c(Oc3cccc(F)c3)nn12` was tested. Which inhibition (HeLa [1]) did it give?
**A.** Active

**Q.** For `Cc1cccc2c3c(ccc12)C1=C(C(=O)C3=O)[C@@H](C)CO1`, which inhibition (HeLa [1]) is on record?
**A.** Active

**Q.** Which results are given for `COc1ccc2c(c1)c(CC(=O)O)c(C)n2C(=O)c1ccc(Cl)cc1` [INDOMETHACIN]?
**A.** inhibition in vivo at 100 mg/kg (Mus musculus [11]): 27.7%; inhibition in vivo at 100 mg/kg (Mus musculus [12]): 22.5%; inhibition in vivo at 100 mg/kg (Mus musculus [13]): 63.4%; inhibition in vivo at 100 mg/kg (Mus musculus [14]): 59.2%; inhibition in vivo at 100 mg/kg (Mus musculus [15]): 29.6%; inhibition in vivo at 100 mg/kg (Mus musculus [16]): 19.1%; inhibition in vivo at 100 mg/kg (Mus musculus [17]): 53.5%

**Q.** `NC(=O)c1nnc2c3ccccc3c(Oc3ccc(F)cc3)nn12` was tested. Which inhibition (HeLa [1]) did it give?
**A.** Active

**Q.** With `NC(=O)c1nnc2c3ccccc3c(Oc3ccc(Cl)cc3Cl)nn12` as the molecule, how does the Activity (HeLa [2]) read?
**A.** Toxic

**Q.** And the inhibition (HeLa [4])?
**A.** Dose-dependent effect

**Q.** And the inhibition (HeLa [1])?
**A.** Active

**Q.** Which inhibition (HeLa [1]) does the source give for `Cc1ccccc1Oc1nn2c(C(N)=O)nnc2c2ccccc12` here?
**A.** Active

**Q.** For `Cc1ccc(Oc2nn3c(C(N)=O)nnc3c3ccccc23)cc1`, which inhibition (HeLa [1]) is on record?
**A.** Active
